A short description of data set [1]: Cytotoxicity against human Hep2 cells at >2 uM. It counts as cell-based. Conditions: hep-2.
Data set [2] relates to Chlamydia pneumoniae. As to the kind of experiment: Antimicrobial activity against Chlamydia pneumoniae infected in HEp-2 cells assessed as a reduction in 16S rRNA transcript at 2 uM after 72 hrs by RT-PCR in presence of cycloheximide. It counts as functional, organism-based. Summed up:
(§1)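 Infected HEp-2 cells (5 x 10^5 cells/well) were treated with RU486 2 µM with or without cycloheximide 1 µg/ml. Total RNA was extracted at harvest. C. pneumoniae 16S rRNA was quantified by real-time RT-PCR (50 cycles, melt-curve check), and copies per reaction were taken from a standard curve of diluted C. pneumoniae DNA. Means ± SD, three experiments.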

For data set [3], the system named is Chlamydia pneumoniae. The data set is described as follows: Antimicrobial activity against Chlamydia pneumoniae infected in HEp-2 cells. It counts as functional, organism-based. Summed up:
(§2)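 HEp-2 cells were infected with C. pneumoniae (MOI 10, centrifuged at 800 x g for 1 h at room temperature) and washed. They were seeded at 5 x 10^4 cells/well and cultured 72 h with RU486 (0.02 to 2 µM; ethanol vehicle control). Freeze-thaw lysates were serially diluted 10-fold onto HEp-2 monolayers, spun, grown 72 h at 37°C with cycloheximide 1 µg/ml, and FITC anti-Chlamydia stained for IFU counts. Means of three experiments.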

Data set [4] deals with Chlamydia pneumoniae. As to the kind of experiment: Antimicrobial activity against Chlamydia pneumoniae infected in HEp-2 cells at 20 uM. It counts as functional, organism-based.
A short description of data set [5]: Cytotoxicity against human Hep2 cells at 20 uM. It counts as cell-based. Conditions: hep-2, 20 µM.
Data set [6] deals with Chlamydia pneumoniae. The data set is described as follows: Antimicrobial activity against Chlamydia pneumoniae infected in HEp-2 cells at 2 uM after 72 hrs. It counts as functional, organism-based. The essentials:
as §2

Data set [7] can be described thus: Cmax in pregnant women at 800 mg, po. It counts as ADME, organism-based. On the set-up: dose 800 mg, route oral. Particulars: female, human, in vivo.
Data set [8] has as its system Chlamydia pneumoniae. The data set is described as follows: Antimicrobial activity against Chlamydia pneumoniae infected in HEp-2 cells assessed as growth inhibition at 2 uM pretreated for 1 hr before infection. It counts as functional, organism-based. Summed up:
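Before infecting HEp-2 cells, the bacteria were pretreated with 2 µM RU486 for 1 h or left untreated. Cells were then cultured with or without RU486 2 µM or cycloheximide 1 µg/ml. Infective progeny in 72 h lysates was assessed by IFU assay. Means ± SD of three experiments.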

For data set [9], the system named is Chlamydia pneumoniae. The data set is described as follows: Antimicrobial activity against Chlamydia pneumoniae infected in HEp-2 cells at 2 uM after 72 hrs in presence of cycloheximide. It counts as functional, organism-based. The essentials:
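Infected HEp-2 cells were held 72 h with RU486 2 µM and/or cycloheximide 0.1 to 10 µg/ml, with untreated and ethanol controls. Infective progeny in cell lysates was counted by IFU assay on HEp-2 monolayers with FITC anti-Chlamydia antibody staining. Means ± SD of three experiments.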

Data set [10] concerns Chlamydia pneumoniae. The data set is described as follows: Antimicrobial activity against Chlamydia pneumoniae infected in HEp-2 cells assessed as inhibition of bacterial replication at 2 uM after 24 hrs. It counts as functional, organism-based. Summed up:
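Time course: infected HEp-2 cells (MOI 10, centrifugation-assisted) were incubated with or without 2 µM RU486 for up to 72 h. At each time point, infective progeny in freeze-thaw lysates was titrated on fresh HEp-2 monolayers by IFU assay (72 h with cycloheximide 1 µg/ml, FITC anti-Chlamydia staining). Means ± SD, three experiments.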

Data set [11] relates to Chlamydia pneumoniae. The data set is described as follows: Antimicrobial activity against Chlamydia pneumoniae infected in HEp-2 cells assessed as a reduction in 16S rRNA transcript at 2 uM after 24 hrs by RT-PCR. It counts as functional, organism-based. Summed up:
as §1

Data set [12] deals with Chlamydia pneumoniae. The data set is described as follows: Antimicrobial activity against Chlamydia pneumoniae infected in HEp-2 cells 0.02 to 2 uM after 72 hrs. It counts as functional, organism-based. Summed up: as §2
Data set [13] concerns Chlamydia pneumoniae. As to the kind of experiment: Antimicrobial activity against Chlamydia pneumoniae infected in HEp-2 cells assessed as a reduction in 16S rRNA transcript at 2 uM after 72 hrs by RT-PCR. It counts as functional, organism-based. Summed up: as §1
In data set [14] the test system is Chlamydia pneumoniae. As to the kind of experiment: Antimicrobial activity against Chlamydia pneumoniae infected in HEp-2 cells assessed as a reduction in 16S rRNA transcript at 2 uM after 24 hrs by RT-PCR in presence of cycloheximide. It counts as functional, organism-based. Summed up: as §1

Structures are written as SMILES. Activity calls are given as the source filed them. The calls are words filed in the database; no cut-off is given here.

As to `CC#C[C@]1(O)CC[C@H]2[C@@H]3CCC4=CC(=O)CCC4=C3[C@@H](c3ccc(N(C)C)cc3)C[C@@]21C` [MIFEPRISTONE], the Activity entry was “Toxic” in data set [1], “Toxic” in [5] and “Dose-dependent effect” in data set [12]. The outcome in data set [2], in data set [8] and in data set [14] was inactive. Also, the outcome in data set [3], in data set [4], in [6], in data set [9], in data set [11] and in data set [13] was Active. Further, in data set [7], the Cmax (as a rule, the highest concentration seen after dosing) stood at 2500 ng/mL. Besides, in data set [10], the inhibition entry is “Active”.
